In ChEMBL document CHEMBL4477202, “Synthesis and evaluation of duocarmycin SA analogs incorporating the methyl 1,2,8,8a-tetrahydrocyclopropa[c]imidazolo[4,5-e]indol-4-one-6-carboxylate (CImI) alkylation subunit” (Bioorg Med Chem, 2016):
One block for each compound: values may come before it. The source made the active and inactive calls. The rule behind the calls is not given here.

Legend:
L1210 = experiment: Cytotoxicity against mouse L1210 cells assessed as cell growth inhibition; type: functional, cell-based
Betapolyomavirus macacae [1] = experiment: Induction of alkylation at Simian virus 40 150-bp DNA w794 after 24 hrs by PAGE and autoradiography method
Outline: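 Labelled w794 DNA incubated with agent at 23 °C for 24 h. Unbound agent removed by EtOH precipitation, then thermolysis at 100 °C for 30 min to cleave strands at alkylation sites. Fragments resolved by 8% denaturing PAGE and read by autoradiography, alongside untreated control DNA and Sanger G, C, A, T sequencing lanes.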

[2] = Solvolysis reactivity of the compound in presence of Zn(acac)2 at 23 degC in MeoH solution by UV spectrophotometry
[3] = Solvolysis reactivity of the compound in presence of Cd(acac)2 at 23 degC in MeoH solution by UV spectrophotometry
[4] = Solvolysis reactivity of the compound in presence of Cu(acac)2 at 23 degC in MeoH solution by UV spectrophotometry
[5] = Solvolysis reactivity of the compound in presence of Ni(acac)2 at 23 degC in MeoH solution by UV spectrophotometry
[6] = Solvolysis reactivity of the compound in phosphate buffer assessed as half life at pH 3 upto 187 hrs by UV spectrophotometry
Outline: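 UV spectra taken hourly for the first 8 h, then every 12 h, over 0–187 h until absorbance stopped changing. Rate constant and t1/2 derived from initial (A_i) and final (A_f) absorbance.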

[7] = Solvolysis reactivity of the compound in presence of Pb(acac)2 at 23 degC in MeoH solution by UV spectrophotometry
Betapolyomavirus macacae [8] = experiment: Induction of alkylation at Simian virus 40 150-bp DNA w794 at 10^-5 to 10^-7/M after 24 hrs by PAGE and autoradiography method
Outline: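 w794 DNA incubated with agent at 23 °C for 24 h. Unbound agent was removed by EtOH precipitation, then the DNA was heated at 100 °C for 30 min to cleave strands at alkylated sites. Fragments were resolved by 8% denaturing PAGE against Sanger G, C, A and T sequencing lanes and untreated control DNA, and detected by autoradiography.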

[9] = Solvolysis reactivity of the compound in phosphate buffer at pH 7 upto 187 hrs by UV spectrophotometry
[10] = Solvolysis reactivity of the compound in aqueous buffer assessed as half life at pH 2 by UV spectrophotometry
[11] = Solvolysis reactivity of the compound in aqueous buffer assessed as solvolytic rate constant at pH 2 by UV spectrophotometry

SMILES: COC(=O)c1nc2c([nH]1)C(=O)C=C1N(C(=O)c3cc4cc(NC(=O)c5cc6ccccc6[nH]5)ccc4[nH]3)C[C@H]3C[C@]123
IC50 (L1210): 0.04 nM

Activity (Betapolyomavirus macacae [1]): inactive
SMILES: COC(=O)c1nc2c([nH]1)C(=O)C=C1N(C(=O)c3cc4cc(OC)c(OC)c(OC)c4[nH]3)C[C@H]3C[C@]123
IC50 (L1210): 0.05 nM

SMILES: COC(=O)c1nc2c([nH]1)C(=O)C=C1N(C(=O)OC(C)(C)C)CC3CC123 (stereo unspecified)
Stability [2]: Stable
Stability [3]: Stable
Stability [4]: Stable
Stability [5]: Stable
T1/2 [6]: 34.7 h
Stability [7]: Stable

SMILES: COC(=O)c1nc2c([nH]1)C(=O)C=C1N(C(=O)OC(C)(C)C)C[C@@H]3C[C@@]123
IC50 (L1210): 1100 nM

SMILES: COC(=O)c1nc2c([nH]1)C(=O)C=C1N(C(=O)c3cc4cc(OC)c(OC)c(OC)c4[nH]3)C[C@@H]3C[C@@]123
IC50 (L1210): 2.2 nM

Activity (Betapolyomavirus macacae [8]): Active
SMILES: COC(=O)c1nc2c3c(cc(O)c2[nH]1)N(C(=O)c1cc2cc(OC)c(OC)c(OC)c2[nH]1)C[C@H]3CCl

SMILES: COC(=O)c1cc2c([nH]1)C(=O)C=C1N(C(=O)c3cc4cc(OC)c(OC)c(OC)c4[nH]3)C[C@H]3C[C@]123
Activity (Betapolyomavirus macacae [1]): Active

SMILES: COC(=O)c1nc2c([nH]1)C(=O)C=C1N(C(=O)OC(C)(C)C)C[C@H]3C[C@]123
IC50 (L1210): 70 nM

SMILES: COC(=O)c1cc2c([nH]1)C(=O)C=C1N(C(=O)OC(C)(C)C)CC3CC123 (stereo unspecified)
Stability [9]: Stable
Stability [2]: Stable
Stability [3]: Stable
Stability [4]: Stable
Stability [5]: Stable
T1/2 [6]: 177 h
Stability [7]: Stable

SMILES: COC(=O)c1cc2c([nH]1)C(=O)C=C1N(C(=O)c3cc4cc(NC(=O)c5cc6ccccc6[nH]5)ccc4[nH]3)C[C@H]3C[C@]123
IC50 (L1210): 0.004 nM

SMILES: Cc1c[nH]c2c1[C@@]13C[C@@H]1CN(C(=O)OC(C)(C)C)C3=CC2=O
T1/2 [10]: 37 h
K [11]: 5.26 ×10⁻⁶ /s

SMILES: COC(=O)c1cc2c([nH]1)C(=O)C=C1N(C(=O)c3cc4cc(NC(=O)c5cc6ccccc6[nH]5)ccc4[nH]3)C[C@@H]3C[C@@]123
IC50 (L1210): 0.15 nM

SMILES: COC(=O)c1nc2c([nH]1)C(=O)C=C1N(C(=O)c3cc4cc(NC(=O)c5cc6ccccc6[nH]5)ccc4[nH]3)C[C@@H]3C[C@@]123
IC50 (L1210): 0.7 nM
